Results from ChEMBL document CHEMBL4219056 (Bioorg Med Chem, 2018).
Calls of active or inactive are those of the source. The rule behind the calls is not given here.

Assays:
[1] = molecular target: Free fatty acid receptor 1 (Homo sapiens, UniProt O14842); assay: Agonist activity at human FFA1 expressed in CHO cells assessed as increase in intracellular Ca2+ flux by Fluo-4 dye based FLIPR assay; format: functional, cell-based
Procedure, shortened: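 Stable human FFA1 CHO cells were seeded at 15 K cells/well and held 16 h at 37 °C in 5% CO2, then washed with HBSS. Ca2+ flux was read after graded compound addition. Response was scaled between vehicle and 10 µM γ-linolenic acid. EC50 is the mean of three independent determinations.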

[2] = Lipophilicity, log D of the compound at 100 uM at pH 7.4 after 24 hrs by HPLC method; format: physicochemical; conditions: buffer
Procedure, shortened: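 Shake-flask method: 10 mM DMSO stock was added to equal volumes of 0.01 M phosphate buffer pH 7.4 and 1-octanol, giving 100 µM final. Vials were shaken 24 h at 700 rpm, then left 1 h to separate. The octanol phase was diluted ×10 and both phases were run on HPLC. Injections were in duplicate; three independent experiments were run.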

[3] = tested on: Mus musculus; assay: Antidiabetic activity in ICR mouse assessed as reduction in blood glucose AUC (0 to 120 mins) at 20 mg/kg, po dosed 30 minutes prior to glucose challenge by OGTT relative to control; format: functional; parameters: scale not given: the % may be the effect or the level left
Procedure, shortened: (§1)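 Fasting male ICR mice (10 weeks, 18-22 g) got a single oral dose in 0.5% carboxymethyl cellulose. Oral glucose (30% solution, 3 g/kg) followed 30 min later. Blood glucose was sampled at -30, 0, 15, 30, 60 and 120 min.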

[4] = Plasma clearance in fasted Sprague-Dawley rat at 3 mg/kg, po administered as single dose measured up to 24 hrs by LC-PDA-MS/MS analysis; format: ADME, organism-based
Procedure, shortened: (§2)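 Male SD rats (8 weeks, 180-200 g) were fasted 12 h and dosed once orally at 3 mg/kg, suspended in 0.5% methylcellulose, n = 4 per group. Tail-vein blood was drawn at 5, 15, 30 and 45 min and at 1, 2, 4, 6, 8, 12, 18 and 24 h. Plasma was stored at -20 °C. Methanol precipitation with internal standard preceded LC-PDA-MS/MS. Values are mean ± SD.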

[5] = Cmax in fasted Sprague-Dawley rat at 3 mg/kg, po administered as single dose by LC-PDA-MS/MS analysis; format: ADME, organism-based; parameters: dose 3 mg/kg, route oral; conditions: in vivo; procedure, shortened: as §2
[6] = AUC (0 to 24 hrs) in fasted Sprague-Dawley rat at 3 mg/kg, po administered as single dose by LC-PDA-MS/MS analysis; format: ADME, organism-based; parameters: dose 3 mg/kg, time < 24 hr, route oral; conditions: in vivo; procedure, shortened: as §2
[7] = Half life in fasted Sprague-Dawley rat at 3 mg/kg, po administered as single dose by LC-PDA-MS/MS analysis; format: ADME, organism-based; conditions: in vivo; procedure, shortened: as §2
[8] = tested on: Mus musculus; assay: Antidiabetic activity in ICR mouse assessed as reduction in blood glucose AUC (0 to 120 mins) at 40 mg/kg, po dosed 30 minutes prior to glucose challenge by OGTT relative to control; format: functional; parameters: scale not given: the % may be the effect or the level left; procedure, shortened: as §1

Free fatty acid receptor 1, sequence (O14842 whole entry): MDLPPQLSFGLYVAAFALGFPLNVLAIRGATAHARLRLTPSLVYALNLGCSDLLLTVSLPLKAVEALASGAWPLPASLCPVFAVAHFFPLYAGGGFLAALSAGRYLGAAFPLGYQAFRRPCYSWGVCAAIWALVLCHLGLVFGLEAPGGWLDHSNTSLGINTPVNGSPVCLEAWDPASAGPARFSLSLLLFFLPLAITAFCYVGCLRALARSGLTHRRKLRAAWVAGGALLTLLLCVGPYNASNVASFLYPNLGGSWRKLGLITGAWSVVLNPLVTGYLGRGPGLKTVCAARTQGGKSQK

Row | SMILES | EC50 [1] [nM] | logD at 24 h, 100 µM [2] | Activity [8] | other results
1 | Cc1ccc(-c2c(C)noc2C)cc1COc1ccc2c(c1)OCC2CC(=O)O (stereo unspecified) | 53.7 | 2.07 |  | 
2 | Cc1cc(OCCCS(C)(=O)=O)cc(C)c1-c1cccc(COc2ccc3c(c2)OC[C@H]3CC(=O)O)c1 |  |  |  | Activity [3]: 37.5%; CL/F [4]: 0.618 mL/min/kg; Cmax [5]: 6460 ng/mL; AUC(0-t) at 24 h [6]: 79.5 µg·h/mL; half-life [7]: 257 min
3 | Cc1noc(C)c1-c1cc(COc2ccc3c(c2)OC[C@H]3CC(=O)O)ccc1Cl | 7.9 | 1.93 | 26.2% | CL/F [4]: 0.308 mL/min/kg; Cmax [5]: 14100 ng/mL; AUC(0-t) at 24 h [6]: 142 µg·h/mL; half-life [7]: 279 min
4 | Cc1noc(C)c1-c1cccc(COc2ccc(CCC(=O)O)cc2)c1 |  |  |  | Activity ([8]; tested as the 2H-labelled form): Active
5 | Cc1noc(C)c1-c1cc(COc2ccc3c(c2)OCC3CC(=O)O)ccc1Cl (stereo unspecified) | 18.6 | 1.96 | Active | 
6 | [2H]C([2H])(Cc1ccc(OCc2cccc(-c3c(C)noc3C)c2)cc1)C(=O)O | 38.4 | 1.83 |  | 
7 | [2H]C([2H])(Cc1ccc(OCc2cccc(-c3c(C)noc3C)c2)cc1F)C(=O)O | 45.7 |  |  | 
8 | Cc1noc(C)c1-c1ccc(Cl)c(COc2ccc3c(c2)OCC3CC(=O)O)c1 (stereo unspecified) | 39.7 | 2.13 | Active | 

Continued, in another order:

Row | EC50 [1] [nM] | logD at 24 h, 100 µM [2] | SMILES | Activity [8] | other results
9 | 53.6 | 3.95 | Cc1ccc(C)n1-c1cccc(COc2ccc3c(c2)OCC3CC(=O)O)c1 (stereo unspecified) |  | 
10 | 27.5 | 1.57 | Cc1noc(C)c1-c1cccc(COc2ccc3c(c2)OCC3CC(=O)O)c1 (stereo unspecified) | Active | 
11 | 157 |  | Cc1ccsc1-c1cccc(COc2ccc3c(c2)OCC3CC(=O)O)c1 (stereo unspecified) |  | 
12 | 104 |  | Cc1nn(C)c(C)c1-c1cccc(COc2ccc3c(c2)OCC3CC(=O)O)c1 (stereo unspecified) |  | 
